# Data taken from ChEMBL document CHEMBL1949649, “5-sulfonyl-benzimidazoles as selective CB2 agonists-part 2” (Bioorg Med Chem Lett, 2012).
# pEC50: −log10 of the molar value. Active and inactive are the calls of the source. The rule behind the calls is not given here.
# Assays:
# Cannabinoid receptor 1 = Cannabinoid receptor 1 (Homo sapiens, UniProt P21554); test: Agonist activity at human CB1 receptor; type: functional
# [1] = Drug metabolism in human liver microsomes after 15 mins; type: ADME, Microsome; details: read-out: Drug metabolism
# Cannabinoid receptor 2 = Cannabinoid receptor 2 (Homo sapiens, UniProt P34972); test: Agonist activity at human CB2 receptor; type: functional
# Rattus norvegicus [2] = test: Toxicity in rat assessed as decrease in body temperature at 10 mg/kg, ip by modified tetrad test; type: organism-based; design: dose 10 mg/kg, route intraperitoneal; details: in vivo
# [3] = Drug metabolism in dog liver microsomes at 5 uM after 60 mins; type: ADME, Canis lupus familiaris, Microsome; details: read-out: Drug metabolism
# Method in brief: (§1)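 Test compound incubated at 5 µM with liver microsomes (human, rat, mouse or dog) for 60 min; read-out is % of compound metabolised.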
# [4] = Ratio drug uptake in brain to plasma of Sprague-Dawley rat at 2.5 mg/kg, iv and 10 mg/kg, po; type: ADME, organism-based; details: read-out: BPR
# Method in brief: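 Rat tissue distribution study; brain and plasma levels compared as brain/plasma ratio.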
# [5] = Drug metabolism in rat liver microsomes at 5 uM after 60 mins; type: ADME, Microsome; details: read-out: Drug metabolism; method in brief: as §1
# [6] = Half life in Sprague-Dawley rat at 10 mg/kg, po; type: ADME, organism-based; design: dose 10 mg/kg, route oral; details: in vivo
# Rattus norvegicus [7] = species: Rattus norvegicus; test: Antihyperalgesic activity against Freund's adjuvant-induced thermal hyperalgesia in rat; type: functional, organism-based
# [8] = Absolute oral bioavailability in Beagle dog at 5 mg/kg; type: ADME, organism-based, Canis lupus familiaris; details: in vivo
# Method in brief: (§2)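 Beagle dogs dosed at 1 mg/kg iv and 5 mg/kg po; plasma kinetics give clearance, volume of distribution, iv and po half-life, and absolute oral bioavailability.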
# [9] = Half life in Sprague-Dawley rat at 2.5 mg/kg, iv; type: ADME, organism-based; design: dose 2.5 mg/kg, route intravenous; details: in vivo
# [10] = Drug metabolism in human liver microsomes at 5 uM after 60 mins; type: ADME, Microsome; details: read-out: Drug metabolism; method in brief: as §1
# Rattus norvegicus [11] = test: Antiallodynic activity in rat chronic constriction injury-induced neuropathic pain model assessed as reversal of pain response at 10 to 40 mg/kg/day, sc; type: functional, organism-based
# Method in brief: (§3)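 Chronic constriction injury of rats (n = 7 per group); daily subcutaneous dosing over repeated days, with morphine as comparator. Cold allodynia read as lifting on a cold plate at 0 °C for 4 min.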
# [12] = Solubility of the compound in 10% cyclodextrin
# [13] = Drug metabolism in mouse liver microsomes at 5 uM after 60 mins; type: ADME, Microsome; details: read-out: Drug metabolism; method in brief: as §1
# Mus musculus = test: Antiinflammatory activity in mouse EAE model of multiple sclerosis assessed as delay in neurological signs of autoimmune encephalomyelitis disease progression at 40 mg/kg/day, po administered from day 8 to day 16; type: functional, organism-based
# Method in brief: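 Mice with experimental autoimmune encephalomyelitis given chronic oral dosing at 40 mg/kg; neurological signs scored as EAE disease scores over time.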
# Rattus norvegicus [14] = test: Toxicity in rat up to 40 mg/kg, ip by modified tetrad test; type: organism-based; design: dose 40 mg/kg, route intraperitoneal; details: in vivo
# Rattus norvegicus [15] = test: Antinociceptive activity in rat at 10 mg/kg by hot plate method; type: functional, organism-based; design: dose 10 mg/kg
# Rattus norvegicus [16] = test: Antinociceptive activity in rat at 10 mg/kg by tail withdrawal reflex test; type: functional, organism-based; design: dose 10 mg/kg
# [17] = Half life in Beagle dog at 1 mg/kg, iv; type: ADME, organism-based, Canis lupus familiaris; design: dose 1 mg/kg, route intravenous; details: in vivo; method in brief: as §2
# [18] = Absolute oral bioavailability in Sprague-Dawley rat at 10 mg/kg; type: ADME, organism-based; details: in vivo
# [19] = Volume of distribution in Sprague-Dawley rat at 2.5 mg/kg, iv and 10 mg/kg, po; type: ADME, organism-based; details: in vivo
# [20] = Volume of distribution in Beagle dog at 1 mg/kg, iv and 5 mg/kg, po; type: ADME, organism-based, Canis lupus familiaris; details: in vivo; method in brief: as §2
# Rattus norvegicus [21] = species: Rattus norvegicus; test: Antihyperalgesic activity against carrageenan-induced thermal hyperalgesia in rat; type: functional, organism-based
# [22] = Clearance in Sprague-Dawley rat at 2.5 mg/kg, iv and 10 mg/kg, po; type: ADME, organism-based; details: in vivo
# Rattus norvegicus [23] = test: Antinociceptive activity in rat at 10 mg/kg by paw flick test; type: functional, organism-based; design: dose 10 mg/kg
# [24] = Solubility of the compound in water; type: physicochemical
# [25] = Lipophilicity, Log P of the compound; type: physicochemical; details: octanol/water
# [26] = Half life in Beagle dog at 5 mg/kg, po; type: ADME, organism-based, Canis lupus familiaris; design: dose 5 mg/kg, route oral; details: in vivo; method in brief: as §2
# [27] = Clearance in Beagle dog at 1 mg/kg, iv and 5 mg/kg, po; type: ADME, organism-based, Canis lupus familiaris; details: in vivo; method in brief: as §2
# Rattus norvegicus [28] = test: Antiallodynic activity in rat chronic constriction injury-induced neuropathic pain model assessed as reversal of pain response at 40 mg/kg/day, sc after 12 days; type: functional, organism-based; method in brief: as §3
# Rattus norvegicus [29] = test: Antiallodynic activity in rat chronic constriction injury-induced neuropathic pain model assessed as reversal of pain response at 40 mg/kg/day, sc; type: functional, organism-based; method in brief: as §3
# Rattus norvegicus [30] = test: Toxicity in rat assessed as appearance of flat body posture at 2.5 mg/kg, ip by modified tetrad test; type: organism-based; design: dose 2.5 mg/kg, route intraperitoneal; details: in vivo
# Chain of Cannabinoid receptor 2 (P34972 whole entry): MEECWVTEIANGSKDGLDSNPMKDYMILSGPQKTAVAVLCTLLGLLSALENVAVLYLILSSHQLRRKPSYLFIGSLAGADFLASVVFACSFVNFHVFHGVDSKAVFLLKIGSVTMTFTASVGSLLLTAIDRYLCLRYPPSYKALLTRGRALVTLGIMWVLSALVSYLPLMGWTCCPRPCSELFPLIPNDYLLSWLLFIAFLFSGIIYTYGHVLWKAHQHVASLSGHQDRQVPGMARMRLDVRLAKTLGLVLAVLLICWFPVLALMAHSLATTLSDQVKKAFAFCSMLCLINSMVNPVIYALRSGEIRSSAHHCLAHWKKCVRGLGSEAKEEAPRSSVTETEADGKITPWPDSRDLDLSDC
# Chain of Cannabinoid receptor 1 (P21554 whole entry): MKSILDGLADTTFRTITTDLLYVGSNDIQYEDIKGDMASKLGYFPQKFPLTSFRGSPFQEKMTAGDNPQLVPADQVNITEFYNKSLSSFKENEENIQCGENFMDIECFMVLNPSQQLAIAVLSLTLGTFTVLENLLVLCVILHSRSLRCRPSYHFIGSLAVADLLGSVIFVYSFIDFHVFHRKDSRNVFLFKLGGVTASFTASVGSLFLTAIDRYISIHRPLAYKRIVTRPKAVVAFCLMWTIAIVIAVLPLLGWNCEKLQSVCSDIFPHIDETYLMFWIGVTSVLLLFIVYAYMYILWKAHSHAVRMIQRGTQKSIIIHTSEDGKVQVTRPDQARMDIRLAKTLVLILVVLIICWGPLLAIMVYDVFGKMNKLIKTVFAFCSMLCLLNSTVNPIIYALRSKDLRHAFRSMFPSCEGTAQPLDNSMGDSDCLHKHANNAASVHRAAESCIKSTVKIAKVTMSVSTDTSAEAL
structure (smiles),measurement,setting,value
COCCS(=O)(=O)c1ccc2c(c1)nc(C(C)(C)C)n2CC1CCN(C(C)=O)CC1,pEC50,Cannabinoid receptor 1,< 5.00
CCC(=O)N1CCC(Cn2c(C(C)(C)C)nc3cc(S(=O)(=O)CCCC(F)(F)F)ccc32)CC1,metabolised at 0.25 h,[1],4%
same,pEC50,Cannabinoid receptor 1,< 5.00
CC(=O)N1CCC(Cn2c(C(C)(C)C)nc3cc(S(=O)(=O)CCCC(F)(F)F)ccc32)CC1,pEC50,Cannabinoid receptor 2,7.89
same,metabolised at 0.25 h,[1],17%
same,pEC50,Cannabinoid receptor 1,< 5.00
CC(=O)N1CCC(Cn2c(C(C)(C)C)nc3cc(S(=O)(=O)c4ccc(F)cc4)ccc32)CC1,Activity,Rattus norvegicus [2],Toxic
same,pEC50,Cannabinoid receptor 2,8.54
same,metabolised at 0.25 h,[1],8%
same,pEC50,Cannabinoid receptor 1,< 5.00
CC(=O)NCCc1cc(S(=O)(=O)c2ccc3c(c2)nc(C(C)(C)C)n3CC2CCOCC2)ccn1,metabolised at 0.25 h,[1],44%
CC(=O)N1CCC(Cn2c(C(C)(C)C)nc3cc(S(=O)(=O)C4CCCC4)ccc32)CC1,metabolised at 0.25 h,[1],87%
same,pEC50,Cannabinoid receptor 1,< 5.00
CCS(=O)(=O)c1ccc2c(c1)nc(C(C)(C)C)n2CC1CCN(C=O)CC1,pEC50,Cannabinoid receptor 2,7.64
same,metabolised at 0.25 h,[1],7%
same,pEC50,Cannabinoid receptor 1,< 5.00
CC(=O)N1CCC(Cn2c(C(C)(C)C)nc3cc(S(=O)(=O)CC4CC4)ccc32)CC1,"metabolised at 1 h, 5 µM",[3],4%
same,Kp,[4],0.18
same,"metabolised at 1 h, 5 µM",[5],0%
same,pEC50,Cannabinoid receptor 2,8.09
same,half-life,[6],4 h
same,Activity,Rattus norvegicus [7],inactive
same,bioavailability,[8],86%
same,half-life,[9],1.3 h
same,"metabolised at 1 h, 5 µM",[10],5%
same,Activity,Rattus norvegicus [11],inactive
same,metabolised at 0.25 h,[1],18%
same,solubility,[12],25000 µg/mL
same,"metabolised at 1 h, 5 µM",[13],12%
same,Activity,Mus musculus,Active
same,Activity,Rattus norvegicus [14],Non-toxic
same,Activity,Rattus norvegicus [15],inactive
same,Activity,Rattus norvegicus [16],inactive
same,pEC50,Cannabinoid receptor 1,< 5.00
same,half-life,[17],3 h
same,bioavailability,[18],56%
same,Vd,[19],4.4 L/kg
same,Vd,[20],1.9 L/kg
same,Activity,Rattus norvegicus [21],inactive
same,clearance,[22],41.7 mL/min/kg
same,Activity,Rattus norvegicus [23],inactive
same,solubility,[24],1500 µg/mL
same,logP,[25],1.67
same,half-life,[26],3.2 h
same,clearance,[27],13.3 mL/min/kg
CC(=O)N1CCC(Cn2c(C(C)(C)C)nc3cc(S(=O)(=O)c4nccs4)ccc32)CC1,"metabolised at 1 h, 5 µM",[3],0%
same,Kp,[4],0.05
same,"metabolised at 1 h, 5 µM",[5],0%
same,pEC50,Cannabinoid receptor 2,8.11
same,half-life,[6],3.1 h
same,Activity,Rattus norvegicus [7],inactive
same,bioavailability,[8],100%
same,half-life,[9],3.5 h
same,"metabolised at 1 h, 5 µM",[10],12%
same,metabolised at 0.25 h,[1],9%
same,solubility,[12],8000 µg/mL
same,"metabolised at 1 h, 5 µM",[13],6%
same,Activity,Mus musculus,Active
same,Activity,Rattus norvegicus [14],Non-toxic
same,Activity,Rattus norvegicus [15],inactive
same,Activity,Rattus norvegicus [16],inactive
same,Activity,Rattus norvegicus [28],Active
same,pEC50,Cannabinoid receptor 1,5.46
same,half-life,[17],4 h
same,Activity,Rattus norvegicus [29],Active
same,bioavailability,[18],35%
same,Vd,[19],1.3 L/kg
same,Vd,[20],3.7 L/kg
same,Activity,Rattus norvegicus [21],inactive
same,clearance,[22],53.3 mL/min/kg
same,Activity,Rattus norvegicus [23],inactive
same,solubility,[24],20 µg/mL
same,logP,[25],1.9
same,half-life,[26],5 h
same,clearance,[27],11.7 mL/min/kg
COCCCc1cc(S(=O)(=O)c2ccc3c(c2)nc(C(C)(C)C)n3CC2CCOCC2)ccn1,pEC50,Cannabinoid receptor 2,8.96
same,metabolised at 0.25 h,[1],93%
same,pEC50,Cannabinoid receptor 1,< 5.00
CC(=O)NCCCCCc1cc(S(=O)(=O)c2ccc3c(c2)nc(C(C)(C)C)n3CC2CCOCC2)ccn1,pEC50,Cannabinoid receptor 2,8.25
same,metabolised at 0.25 h,[1],86%
same,pEC50,Cannabinoid receptor 1,< 5.00
CCS(=O)(=O)c1ccc2c(c1)nc(C(C)(C)C)n2CC1CCN(C(C)=O)CC1,pEC50,Cannabinoid receptor 2,8.08
same,metabolised at 0.25 h,[1],13%
same,pEC50,Cannabinoid receptor 1,< 5.00
CC(C)(C)c1nc2cc(S(=O)(=O)CCCC(F)(F)F)ccc2n1CC1CCNCC1,pEC50,Cannabinoid receptor 2,6.62
same,pEC50,Cannabinoid receptor 1,< 5.00
COCCCOc1cc(S(=O)(=O)c2ccc3c(c2)nc(C(C)(C)C)n3CC2CCOCC2)ccn1,pEC50,Cannabinoid receptor 2,9.30
same,metabolised at 0.25 h,[1],100%
CC(C)(C)c1nc2cc(S(=O)(=O)CCCC(F)(F)F)ccc2n1CC1CCOCC1,Activity,Rattus norvegicus [2],Toxic
same,Activity,Rattus norvegicus [30],Toxic
same,pEC50,Cannabinoid receptor 2,8.96
same,metabolised at 0.25 h,[1],36%
same,pEC50,Cannabinoid receptor 1,6.49
